Results: paper PMC10286293 (ACS Omega, 2023)

What was measured:
[1] = Intrinsic dissolution rate in pure water; type: physicochemical; details: 310 K, 100 rpm
S. aureus = assay: Antibacterial activity; type: cell-based, Staphylococcus aureus; details: Figure 9, trimethoprim vs compound 1 vs 5-fluorouracil
How it was run: (§1)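 Two-fold broth microdilution at ten concentrations (32, 16, 8, 4, 2, 1, 0.5, 0.25, 0.125, 0.0625 μg/mL) of test compound with bacterial suspension in medium. Medium-only and bacteria-plus-medium controls were included. Plates were incubated at 310 K for 24 h, and OD600 gave the MIC.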

Hygroscopicity test = type: physicochemical; details: for percentage weight gain on the first day: 298 K, relative humidity 90 ± 5%; for hygroscopicity class (Chinese Pharmacopoeia): by weight gain
mice = details: cited from earlier work
P. aeruginosa = assay: Antibacterial activity; type: cell-based, Pseudomonas aeruginosa; details: Figure 9, trimethoprim vs compound 1 vs 5-fluorouracil
How it was run: as §1

S. pneumoniae = assay: Antibacterial activity; type: cell-based, Streptococcus pneumoniae; details: Figure 9, trimethoprim vs compound 1 vs 5-fluorouracil
How it was run: as §1

[2] = test system: human colon cancer cells (SW480); assay: In vitro anticancer activity, MTT assay; type: cell-based; details: SW480 (human rectal cancer cells), MTT, 24, 48, 72 h, dose-dependent
How it was run: (§2)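 Cells were grown in DMEM with 10% FBS, 1% penicillin and 1% streptomycin at 37 °C, 5% CO2, and used in log phase (85–95% confluent). They were seeded at 3 × 10^5 cells/mL, grown 24 h, then exposed to a range of test compound concentrations for 24, 48 or 72 h, with a positive control. MTT (5 mg/mL stock) was added for 4 h at 37 °C. Formazan was dissolved in DMSO and read at 490 nm after 10 min shaking, with blank-well correction.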

[3] = test system: breast cancer cells (MDA-MB-231); assay: In vitro anticancer activity, MTT assay; type: cell-based, human; details: MDA-MB-231 breast cancer cells, MTT, 24, 48, 72 h, dose-dependent
How it was run: as §2

S. dysenteriae = assay: Antibacterial activity; type: cell-based, Shigella dysenteriae; details: Figure 9, trimethoprim vs compound 1 vs 5-fluorouracil
How it was run: as §1

[4] = test system: lung cancer cells (H1299); assay: In vitro anticancer activity, MTT assay; type: cell-based, human; details: MTT, 24, 48, 72 h, dose-dependent
How it was run: as §2

COc1cc(Cc2cnc(N)nc2N)cc(OC)c1OC [trimethoprim]
IDR (intrinsic dissolution rate) [1]: 0.039 mg cm^–2 min^–1 | antibacterial activity, comparison in words (S. aureus): greater than that of compound 1 | percentage weight gain on the first day (Hygroscopicity test): 0.20% | hygroscopicity class (Chinese Pharmacopoeia) (Hygroscopicity test): slightly hygroscopic (slightly hygroscopic ≥ 0.2%) | oral LD50 (mice): > 5300 mg/kg

O=c1[nH]cc(F)c(=O)[nH]1 [5-fluorouracil]
antibacterial activity, comparison in words (P. aeruginosa): the greatest | antibacterial activity, comparison in words (S. pneumoniae): the greatest | inhibition effect on cancer cells [2]: significant inhibition effect | antibacterial activity, comparison in words (S. aureus): the greatest | percentage weight gain on the first day (Hygroscopicity test): 0.19% | hygroscopicity class (Chinese Pharmacopoeia) (Hygroscopicity test): slightly hygroscopic (slightly hygroscopic ≥ 0.2%) | oral LD50 (mice): 220 mg/kg | inhibition effect on cancer cells [3]: significant inhibition effect | antibacterial activity, comparison in words (S. dysenteriae): the greatest | inhibition effect on cancer cells [4]: significant inhibition effect
